Legend:
Type in all cases: functional
T47D = assay: Cytotoxicity against human T47D cells after 48 hrs by sulforhodamine B assay; conditions: read-out: LC50 (the source's name)
OVCAR-8 = assay: Cytotoxicity against human OVCAR8 cells after 48 hrs by sulforhodamine B assay; conditions: OVCAR-8, 48 h, read-out: LC50 (the source's name)
Outline: (§1)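 NCI 60 human tumour cell line panel run to the NCI protocol. GI50, TGI and LC50 come from log concentration vs % growth inhibition curves for each cell line. Lines insensitive at the top concentration are reported with ">".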

SR [1] = assay: Growth inhibition of human SR cells after 48 hrs by sulforhodamine B assay
Outline: (§2)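 NCI 60-cell panel five-dose assay. GI50, TGI and LC50 are derived from log concentration versus % growth inhibition curves. Cell lines insensitive at the top concentration are given a ">" prefix.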

NCI/ADR-RES = assay: Growth inhibition of human NCI/ADR-RES cells after 48 hrs by sulforhodamine B assay
Outline: (§3)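 GI50, TGI and LC50 were derived from log concentration versus % growth inhibition curves for each cell line. GI50 is the concentration giving a 50% decrease in net cell growth. Insensitive lines are reported as greater than the highest concentration.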

SW-620 [2] = assay: Growth inhibition of human SW620 cells after 48 hrs by sulforhodamine B assay; conditions: SW-620, 48 h; outline: as §2
SF-539 = assay: Growth inhibition of human SF539 cells after 48 hrs by sulforhodamine B assay; conditions: SF-539, 48 h; outline: as §3
LOX IMVI [3] = assay: Growth inhibition of human LOXIMVI cells after 48 hrs by sulforhodamine B assay
Outline: (§4)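 From log concentration versus % growth curves, GI50 (50% decrease in net growth), TGI (total growth inhibition) and LC50 (net 50% loss of initial cells) are derived for each line.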

LOX IMVI [4] = assay: Cytotoxicity against human LOXIMVI cells after 48 hrs by sulforhodamine B assay; conditions: read-out: LC50 (the source's name); outline: as §1
MDA-MB-435 = assay: Growth inhibition of human MDA-MB-435 cells after 48 hrs by sulforhodamine B assay; conditions: MDA-MB-435, 48 h; outline: as §3
OVCAR-4 = assay: Cytotoxicity against human OVCAR4 cells after 48 hrs by sulforhodamine B assay; conditions: OVCAR-4, 48 h, read-out: LC50 (the source's name); outline: as §1
SF-295 = assay: Cytotoxicity against human SF295 cells after 48 hrs by sulforhodamine B assay; conditions: SF-295, 48 h, read-out: LC50 (the source's name); outline: as §1
MDA-MB-231 = assay: Cytotoxicity against human MDA-MB-231 cells after 48 hrs by sulforhodamine B assay; conditions: MDA-MB-231, 48 h, read-out: LC50 (the source's name); outline: as §1
UO-31 = assay: Cytotoxicity against human UO31 cells after 48 hrs by sulforhodamine B assay; conditions: UO-31, 48 h, read-out: LC50 (the source's name)
HCC 2998 [5] = assay: Cytotoxicity against human HCC2998 cells after 48 hrs by sulforhodamine B assay; conditions: HCC 2998, 48 h, read-out: LC50 (the source's name); outline: as §1
NCI-H522 = assay: Growth inhibition of human NCI-H522 cells after 48 hrs by sulforhodamine B assay; conditions: NCI-H522, 48 h; outline: as §3
SK-MEL-2 = assay: Growth inhibition of human SK-MEL-2 cells after 48 hrs by sulforhodamine B assay; conditions: SK-MEL-2, 48 h; outline: as §3
RPMI-8226 = assay: Growth inhibition of human RPMI8226 cells after 48 hrs by sulforhodamine B assay; conditions: RPMI-8226, 48 h; outline: as §3
Malme-3M [6] = assay: Cytotoxicity against human MALME-3M cells after 48 hrs by sulforhodamine B assay; conditions: read-out: LC50 (the source's name); outline: as §1
UACC-62 = assay: Cytotoxicity against human UACC62 cells after 48 hrs by sulforhodamine B assay; conditions: UACC-62, 48 h, read-out: LC50 (the source's name)
A549 = assay: Growth inhibition of human A549 cells after 48 hrs by sulforhodamine B assay; conditions: A549, 48 h; outline: as §4
HL-60(TB) = assay: Cytotoxicity against human HL-60(TB) cells after 48 hrs by sulforhodamine B assay; conditions: HL-60, 48 h, read-out: LC50 (the source's name); outline: as §1
KM12 = assay: Cytotoxicity against human KM12 cells after 48 hrs by sulforhodamine B assay; conditions: KM12, 48 h, read-out: LC50 (the source's name); outline: as §1
BT-549 [7] = assay: Growth inhibition of human BT549 cells after 48 hrs by sulforhodamine B assay; conditions: BT-549, 48 h; outline: as §4
UACC-257 = assay: Cytotoxicity against human UACC257 cells after 48 hrs by sulforhodamine B assay; conditions: UACC-257, 48 h, read-out: LC50 (the source's name)
U-251 = assay: Growth inhibition of human U251 cells after 48 hrs by sulforhodamine B assay; conditions: U-251, 48 h; outline: as §2
SK-OV-3 = assay: Cytotoxicity against human SKOV3 cells after 48 hrs by sulforhodamine B assay; conditions: SK-OV-3, 48 h, read-out: LC50 (the source's name); outline: as §1
EKVX = assay: Growth inhibition of human EKVX cells after 48 hrs by sulforhodamine B assay; outline: as §4
HCC 2998 [8] = assay: Growth inhibition of human HCC2998 cells after 48 hrs by sulforhodamine B assay; conditions: HCC 2998, 48 h; outline: as §4
Malme-3M [9] = assay: Growth inhibition of human MALME-3M cells after 48 hrs by sulforhodamine B assay; outline: as §3
BT-549 [10] = assay: Cytotoxicity against human BT549 cells after 48 hrs by sulforhodamine B assay; conditions: BT-549, 48 h, read-out: LC50 (the source's name); outline: as §1
[11] = Cytotoxicity against human Hs 578T cells after 48 hrs by sulforhodamine B assay; conditions: read-out: LC50 (the source's name); outline: as §1
PC-3 = assay: Cytotoxicity against human PC3 cells after 48 hrs by sulforhodamine B assay; conditions: PC-3, 48 h, read-out: LC50 (the source's name); outline: as §1
SW-620 [12] = assay: Cytotoxicity against human SW620 cells after 48 hrs by sulforhodamine B assay; conditions: SW-620, 48 h, read-out: LC50 (the source's name)
RXF 393 = assay: Growth inhibition of human RXF393 cells after 48 hrs by sulforhodamine B assay; conditions: RXF 393, 48 h; outline: as §3
K562 = assay: Growth inhibition of human K562 cells after 48 hrs by sulforhodamine B assay; conditions: K562, 48 h; outline: as §4
OVCAR-5 = assay: Cytotoxicity against human OVCAR5 cells after 48 hrs by sulforhodamine B assay; conditions: OVCAR-5, 48 h, read-out: LC50 (the source's name); outline: as §1
SR [13] = assay: Cytotoxicity against human SR cells after 48 hrs by sulforhodamine B assay; conditions: read-out: LC50 (the source's name)
SNB-19 = assay: Growth inhibition of human SNB19 cells after 48 hrs by sulforhodamine B assay; conditions: SNB-19, 48 h; outline: as §2

CC(C)CCC[C@@H](C)[C@H]1CC[C@H]2C3=CC[C@@H]4C(=O)C=CC(=O)[C@@H]4[C@@H]3CC[C@]12C
CC50 (T47D): > 100000 nM | CC50 (OVCAR-8): > 8120 nM | GI50 (SR [1]): 207 nM | TGI (SR [1]): > 100000 nM | GI50 (NCI/ADR-RES): 275 nM | GI50 (SW-620 [2]): 141 nM | GI50 (SF-539): 478 nM | GI50 (LOX IMVI [3]): 227 nM | TGI (LOX IMVI [3]): 1170 nM | CC50 (LOX IMVI [4]): > 4100 nM | GI50 (MDA-MB-435): 229 nM | TGI (MDA-MB-435): 997 nM | CC50 (OVCAR-4): > 2650 nM | CC50 (SF-295): > 100000 nM | CC50 (MDA-MB-231): > 100000 nM | CC50 (UO-31): > 1750 nM | CC50 (HCC 2998 [5]): > 100000 nM | GI50 (NCI-H522): 803 nM | TGI (NCI-H522): > 100000 nM | GI50 (SK-MEL-2): 3370 nM | TGI (SK-MEL-2): > 100000 nM | GI50 (RPMI-8226): 107 nM | TGI (RPMI-8226): 2230 nM | CC50 (Malme-3M [6]): > 100000 nM | CC50 (UACC-62): > 100000 nM | GI50 (A549): 58 nM | TGI (A549): 780 nM | CC50 (HL-60(TB)): > 100000 nM | CC50 (KM12): > 100000 nM | GI50 (BT-549 [7]): 427 nM | TGI (BT-549 [7]): 2550 nM | CC50 (UACC-257): > 100000 nM | GI50 (U-251): 94 nM | TGI (U-251): 1230 nM | CC50 (SK-OV-3): > 100000 nM | GI50 (EKVX): 545 nM | TGI (EKVX): > 100000 nM | GI50 (HCC 2998 [8]): 274 nM | TGI (HCC 2998 [8]): 855 nM | GI50 (Malme-3M [9]): 399 nM | TGI (Malme-3M [9]): 2000 nM | CC50 (BT-549 [10]): > 100000 nM | CC50 [11]: > 100000 nM | CC50 (PC-3): > 100000 nM | CC50 (SW-620 [12]): > 100000 nM | GI50 (RXF 393): 201 nM | TGI (RXF 393): 995 nM | GI50 (K562): 249 nM | TGI (K562): > 100000 nM | CC50 (OVCAR-5): > 100000 nM | CC50 (SR [13]): > 100000 nM | GI50 (SNB-19): 654 nM | TGI (SNB-19): > 100000 nM
